Data as given in paper PMC3608738 (Antiviral research, 2012).

Key:
[1] = target: human guanine N-7 RNA MTase (hRNMTase) (Homo sapiens, UniProt O43148); assay: Inhibition of human RNA MTase; format: biochemical
WNV MTase [2] = target: T1, WNV MTase (West Nile virus, UniProt Q9Q6P4); assay: [3H]SAM competition binding assay; details: positive control, dose response
Summary of the method: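 For G-25 filtration SAM competition, 0.6 μM WNV MTase is mixed with [methyl-3H]-SAM (about 14.1 nM final) and a 3-fold dilution series of test compound starting at 60 μM. Mixtures stand 2 h at room temperature and are spun through G-25 mini-columns. The eluted MTase-bound 3H is quantified by scintillation counting. Points are run in duplicate.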

hRNMTase = hRNMTase (Homo sapiens, UniProt O43148); assay: [3H]SAM competition binding assay
Sequence of hRNMTase (O43148 whole entry): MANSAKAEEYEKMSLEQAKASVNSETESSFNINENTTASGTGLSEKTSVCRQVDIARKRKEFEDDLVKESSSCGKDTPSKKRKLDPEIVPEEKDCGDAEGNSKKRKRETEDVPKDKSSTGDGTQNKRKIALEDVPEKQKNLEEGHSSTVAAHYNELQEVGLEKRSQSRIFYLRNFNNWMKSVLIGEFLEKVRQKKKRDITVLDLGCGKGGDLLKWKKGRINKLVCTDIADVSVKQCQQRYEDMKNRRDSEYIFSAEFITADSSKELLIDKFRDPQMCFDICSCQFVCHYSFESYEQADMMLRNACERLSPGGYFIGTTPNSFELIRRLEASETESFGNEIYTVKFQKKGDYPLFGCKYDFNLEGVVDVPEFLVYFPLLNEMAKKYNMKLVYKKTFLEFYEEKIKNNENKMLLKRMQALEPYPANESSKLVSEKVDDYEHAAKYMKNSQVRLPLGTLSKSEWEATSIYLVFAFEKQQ

WNV MTase [3] = target: T1, WNV MTase; assay: In vitro 2'-O methylation inhibition assay; format: biochemical
Summary of the method: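 2'-O methylation is followed as conversion of m7G*pppA-RNA to m7G*pppAm-RNA. Each reaction contains 1.5 μM WNV MTase, 80 μM SAM, 0.36 μM m7G*pppA-RNA substrate and a range of test compound concentrations. Products are digested with nuclease P1, and the caps are separated by TLC and quantified by PhosphorImager. Activity is taken from m7G*pppA versus m7G*pppAm, with no-compound activity set at 100%. IC50 comes from a dose–response fit; Ki comes from Cheng-Prusoff.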

WNV (NY99) = assay: Viral titer reduction assay; format: cell-based, West Nile virus; details: A549 cells, WNV MOI 0.1, 42 h
Summary of the method: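 About 2 × 10^5 A549 cells per well are treated 24-30 h after seeding, in triplicate. Test compound, made at 2X in medium with 2% DMSO, is added, followed immediately by WNV NY99 at MOI 0.1 PFU/cell. After 42 h at 37°C, culture fluid is titred by plaque assay on confluent Vero monolayers under a 0.6% agar overlay with a neutral red second overlay. EC50 comes from nonlinear regression of the dose–response curve.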

WNV MTase [4] = target: T1, WNV MTase; assay: In vitro N7 methylation inhibition assay; format: biochemical

T1 sequence (Q9Q6P4 2529-2794): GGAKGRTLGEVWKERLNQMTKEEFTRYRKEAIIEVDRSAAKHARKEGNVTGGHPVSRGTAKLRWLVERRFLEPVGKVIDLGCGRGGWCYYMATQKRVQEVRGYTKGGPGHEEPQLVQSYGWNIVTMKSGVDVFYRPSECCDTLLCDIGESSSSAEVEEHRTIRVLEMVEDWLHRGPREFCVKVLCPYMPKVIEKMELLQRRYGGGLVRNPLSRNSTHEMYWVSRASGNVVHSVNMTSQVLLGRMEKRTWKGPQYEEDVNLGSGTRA
Sequence of human guanine N-7 RNA MTase (hRNMTase) (O43148 whole entry): as the sequence (O43148 whole entry) above

SMILES: Nc1ncnc2c1ncn2[C@@H]1O[C@H](C[C@@H](N)CC[C@H](N)C(=O)O)[C@@H](O)[C@H]1O [SIN, Sinefungin, reference compound]
- IC50 [1]: ~41.2 µM
- Inhibition of 3H-labeled SAM-MTase complex formation (in words) (WNV MTase [2]): very efficiently in a dose-dependent manner
- Inhibition of [3H]SAM binding to hRNMTase (in words) (hRNMTase; control, dose response): decreased the SAM binding very efficiently

SMILES: CCOC(=O)[C@@](C)(O)[C@@H]1C[C@@H](CO[Si](c2ccccc2)(c2ccccc2)C(C)(C)C)O[C@H]1n1cc(F)c(=O)[nH]c1=O [GRL-003]
- Inhibition of hRNMTase activity (in words) ([1]; even at 300 μM compound concentration): did not inhibit
- Hill coef. (2'-O) (WNV MTase [3]; dose-response curve of 2'-O MTase inhibition): 2.8
- Fold lower Ki than GRL-001 (2'-O inhibition) (WNV MTase [3]; relative to GRL-001): 12 fold
- Concentration giving one logarithmic order of reduction in the WNV replication (WNV (NY99)): 50 μM
- Inhibition of N-7 MTase activity (in words) (WNV MTase [4]): only moderately inhibited
- Hill coef. (N-7) (WNV MTase [4]; dose-response curve of N-7 MTase inhibition): 0.9
- Fold lower Ki than GRL-001 (N-7 inhibition) (WNV MTase [4]; relative to GRL-001): 5 fold
- Inhibition of [3H]SAM binding to hRNMTase (in words) (hRNMTase; 300 μM compound): did not inhibit
